Results from ChEMBL document CHEMBL1821654, “Synthesis and biological evaluation of analogues of M6G” (2011).
Activity calls are given as the source filed them.

Columns and labels:
[1] = tested on: Mus musculus; experiment: Analgesic activity in Swiss mouse assessed as maximum possible tail flick latency at 1.25 mg/kg, sc; format: functional; conditions: route subcutaneous
Procedure, shortened: (§1)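 Male Swiss mice, 12 per group, were given compound subcutaneously at doses between 1.25 and 30 mg/kg. Analgesia was measured by tail-flick with an 8 s cut-off to avoid tissue damage. Readings were taken several times from 20 to 120 min after dosing. Inhibition was expressed as percent maximum possible effect (%MPE) by the D'Amour–Smith method.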

[2] = tested on: Mus musculus; experiment: Analgesic activity in Swiss mouse assessed as maximum possible tail flick latency at 1.25 mg/kg, sc upto 120 mins; format: functional, organism-based; parameters: dose 1.25 mg/kg; procedure, shortened: as §1
[3] = tested on: Mus musculus; experiment: Analgesic activity in Swiss mouse assessed as maximum possible tail flick latency at 10 mg/kg, po; format: functional
Procedure, shortened: (§2)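 Compound was given […] to male Swiss mice, 12 per group. Analgesia was measured by tail-flick with an 8 s cut-off. Responsiveness was read several times from 20 to 120 min after dosing. Tail-flick inhibition was expressed as percent maximum possible effect (%MPE) by the D'Amour–Smith method.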

[4] = tested on: Mus musculus; experiment: Analgesic activity in po dosed Swiss mouse assessed as thermal-stimulus induced tail flick latency; format: functional; procedure, shortened: as §2
[5] = tested on: Mus musculus; experiment: Analgesic activity in sc dosed Swiss mouse assessed as assessed as thermal-stimulus induced tail flick latency after 30 mins; conditions: 0.5 h
[6] = tested on: Mus musculus; experiment: Analgesic activity in sc dosed Swiss mouse assessed as assessed as thermal-stimulus induced tail flick latency after 60 mins; format: functional; conditions: 1 h

Compound	MPE [1]	Activity [2]	other results
Cc1nnc([C@H]2O[C@@H](O[C@H]3C=C[C@H]4[C@H]5Cc6ccc(O)c7c6[C@@]4(CCN5C)[C@H]3O7)[C@H](O)[C@@H](O)[C@@H]2O)o1.O=C(O)C(F)(F)F	80%	Active	
CN1CC[C@]23c4c5ccc(O)c4O[C@H]2[C@@H](O[C@@H]2O[C@H](c4nnn[nH]4)[C@@H](O)[C@H](O)[C@H]2O)C=C[C@H]3[C@H]1C5.O=C(O)C(F)(F)F	80%	Active	MPE [3]: 78%; ED50 [4]: 2.5 mg/kg
CN1CC[C@]23c4c5ccc(O)c4O[C@H]2[C@@H](O[C@@H]2O[C@H](c4nc6n(n4)CCC(O)N6)[C@@H](O)[C@H](O)[C@H]2O)C=C[C@H]3[C@H]1C5.O=C(O)C(F)(F)F (stereo not given in full)	80%	Active	
CN1CC[C@]23c4c5ccc(O)c4O[C@H]2[C@@H](O)C=C[C@H]3[C@H]1C5 [MORPHINE]			ED50 [5]: 4.4 mg/kg
CN1CC[C@]23c4c5ccc(O)c4O[C@H]2[C@@H](O[C@@H]2O[C@H](C(=O)O)[C@@H](O)[C@H](O)[C@H]2O)C=C[C@H]3[C@H]1C5 [MORPHINE GLUCURONIDE]			ED50 [6]: 2.7 mg/kg
